PPC-1+TRAIL kill: compounds killing PPC-1 cancer cells with TRAIL present, primary screen, TRAIL potentiator project, ATPLite luminescence, uHTS; PPC-1 cells + TRAIL, ATPLite viability luminescence; cell killing (% activity), % at 4 µM or 5 µM; actives 0.41% (n = 220,000); AID 1443, 2008;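 active means cell killing above 50% in the first pass at 4 µM, then a duplicate retest at 5 µM averaging 50% or more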;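 further: plate controls were cells with TRAIL plus DMSO for no effect and medium-only wells lacking cells for full effect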
STAT3 act: IL-6 driven STAT3 reporter potentiators, primary screen, U3A cells, luciferase, luminescence, MLSCN library; IL-6 STAT3-luciferase reporter; 100% = signal with IL-6 EC80 alone; activation (% of control), % at 5.6 µM; actives 0.91% (n = 190,000);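 active means activation above the screen-wide mean of compound activation plus 3 SD, cut at about 130% in these data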;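 further: 0% = background luminescence of wells with medium and substrate only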
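Material: human STAT1-deficient U3A cells with stable STAT3-luciferase reporter / Probe or stimulus: IL-6 stimulus at 33 ng/mL final / Schedule: 1 h compound pre-exposure, 6 h IL-6 stimulation, 37 °C / Technique: luminescence / Read-out basis: percent of IL-6-only median luminescence / Control set: IL-6-only high control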
STAT3 inh: IL-6 driven STAT3 reporter inhibitors, primary screen, U3A cells, luciferase, luminescence, MLSCN library. IL-6 STAT3-luciferase reporter; host cell line lacks STAT1. inhibition, % at 5.5 µM. actives 0.89% (n = 190,000). AID 862, 2007;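 active means inhibition above the mean inhibition across all screened compounds plus 3 SD, cut at about 44% in these data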;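 further: 0% = DMSO only wells and 100% = 100 µM nifuroxazide control wells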
TRAIL sens C8: viability loss with TRAIL in NB7+C8 cells, primary screen, TRAIL sensitizer project, cell-based, ATPlite luminescence. actives 1% (n = 360,000). inhibition (viability loss, TRAIL sensitization), % at 10 µM;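 active means compounds causing at least 50% loss of cell viability in the single-dose screen, relative to plate controls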
STAT1 inh-1: STAT1 signaling inhibitors, primary screen, cell-based, HTS, luciferase reporter; NIH 3T3 STAT1-luciferase reporter, IFN-gamma, luminescence; inhibition, % at 5.5 µM; actives 0.35% (n = 200,000);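 active means inhibition above a set limit, the mean inhibition across all tested compounds plus 3 SD, cut at about 34% in these data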;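 further: 0% = IFN-gamma with DMSO and 100% = IFN-gamma with 300 µM nifuroxazide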
STAT1 inh-2: STAT1 signaling inhibitors, confirmation, cell-based, HTS, luciferase reporter; shares compounds with STAT1 inh-1; AID 1263, 2008; actives 55% (n = 200); inhibition, % at 5.5 µM; NIH 3T3 STAT1-luciferase reporter, IFN-gamma, luminescence;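 active means triplicate mean inhibition exceeding the hit cutoff computed for the primary STAT1 screen, cut at about 35% in these data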;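 further: 0% = DMSO with IFN-gamma and 100% = 300 µM nifuroxazide with IFN-gamma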
NFkB inh: NF-kB reporter inhibitors, TNF-alpha stimulated, counter-screen for STAT1 inhibitor project, cell-based, HEK293T, luciferase luminescence; actives 30% (n = 200); inhibition, % at 5.7 µM; AID 1303, 2008; TNF-alpha induced; shares compounds with STAT1 inh-1;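 active means inhibition above the mean of solvent-only control wells plus 3 SD of those wells, cut at about 15% in these data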;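 further: 0% = DMSO with TNF-alpha and 100% = MG-132 control with TNF-alpha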
STAT3 inh 2: STAT3 reporter inhibition by STAT1 hits, counter-screen for STAT1 inhibitor project, U3A cells, luciferase, luminescence, triplicate; shares compounds with STAT1 inh-1; IL-6 STAT3 luciferase reporter; cells lacking STAT1; inhibition, % at 5.7 µM; actives 20% (n = 200); AID 1310, 2008;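 active means inhibition above the mean of solvent-only control wells plus 3 SD, set per campaign, cut at about 25% in these data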;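 further: 0% = IL-6 plus DMSO and 100% = IL-6 plus nifuroxazide control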
Active calls of the source: *; . = not tested or not shown. Most compounds without a hit are left out; they make up all but 1.8% or so of the library.

SMILES	PPC-1+TRAIL kill	STAT3 act	STAT3 inh	TRAIL sens C8	STAT1 inh-1	STAT1 inh-2	NFkB inh	STAT3 inh 2
Cc1scc(C(=O)N/N=C/c2ccco2)c1C	-2	98	2	39	-19	.	.	.
COCCNC(=O)C1(C)Cc2c(-c3cccc(C(F)(F)F)c3)ccnc2O1 (stereo not given)	.	.	.	14	.	.	.	.
CN=c1scc(-c2ccc(Br)cc2)n1C	-12	95	9	3	-1	.	.	.
COc1ccc(CNC(=O)C(c2ccc(C)cc2)N(Cc2cccs2)C(=O)c2ccc3c(c2)OCCO3)cc1 (stereo not given)	-7	96	11	20	38*	23	-7	-5
CCc1cc(C(c2ccc(F)cc2)N2CCOCC2)c(NC(=O)c2ccccc2)s1 (stereo not given)	12	102	2	0	4	.	.	.
CCOC(=O)c1cc2ccccc2n1C1CCN(C)CC1	.	.	.	4	.	.	.	.
CC(=O)Nc1ccc(S(=O)(=O)N2CCC(C(N)=O)(N3CCCCC3)CC2)cc1	.	.	.	6	.	.	.	.
CCOC(=O)N1CCN(c2ncnc3c2[nH]c2ccc(F)cc23)CC1	10	73	34	31	54*	61*	19*	37*
Cn1nnnc1Sc1ncnc2scc(-c3ccccc3)c12	-1	113	-8	0	44*	49*	-7	-12
COc1ccc(-c2c[n+]3c(n2-c2ccc(C)cc2)CCCCC3)cc1	1	.	.	24	.	.	.	.
Nc1ccc(-c2nc3c(Cl)cc(N)cc3[nH]2)cc1	3	79	26	2	41*	30	35*	28*
Cc1cccc(-n2cc(-c3ccccc3)c3c(N4CCOCC4)ncnc32)c1	8	94	8	21	38*	18	9	-51
Cc1ccc(-c2ccc(SCC(=O)NCC3CCCO3)nn2)cc1 (stereo not given)	39	99	10	10	-4	.	.	.
CC(C)(C)C1CCc2c(sc(NC(=O)c3cccs3)c2C(N)=O)C1 (stereo not given)	24	94	8	42	54*	-58	-6	-21
CCN(CC)S(=O)(=O)c1ccc(N2CCOCC2)c(NC(=O)c2cc(-c3ccccn3)nc3ccccc23)c1	26	92	17	41	66*	46*	-3	19
Cc1ccc(S(=O)(=O)NCc2ccccn2)c(C)c1C	.	.	.	-5	.	.	.	.
CCOC(=O)N1CCN(C(=O)/C=C/c2c(C)nn(-c3ccc(F)cc3)c2Cl)CC1	5	89	15	-4	62*	40*	-4	12
Cc1ccc(-c2nc(N)n(C(=O)Cc3ccccc3)n2)cc1	20	98	2	1	2	.	.	.
Cc1ccc(-n2[nH]c(C)c(C=Nc3ccc(S(=O)(=O)Nc4nccs4)cc3)c2=O)cc1	33	109	-12	.	-2	.	.	.
O=C(OCc1nc2ccccc2s1)c1ccccc1O	16	111	-6	1	-15	.	.	.
COc1ccc(NC(=O)C2CCN(c3cc(-c4ccccc4)nc4ncnn34)CC2)cc1OC	5	76	30	9	42*	53*	19*	36*
Cn1nnnc1Sc1ncnc2scc(-c3ccc(F)cc3)c12	.	102	0	7	38*	50*	-18	-12
O=C(CN1CCN(C(=O)c2ccco2)CC1)Nc1ccc(F)cc1F	.	.	.	0	.	.	.	.
CCOC(=O)N1CCC(Nc2c(NCCCOC)c(=O)c2=O)CC1	22	92	12	-3	5	.	.	.
O=C(O)C(Cc1ccccc1)N=Cc1c(O)c2ccccc2oc1=O (stereo not given)	3	95	10	-3	41*	19	-5	-24
SMILES	PPC-1+TRAIL kill	STAT3 act	STAT3 inh	TRAIL sens C8	STAT1 inh-1	STAT1 inh-2	NFkB inh	STAT3 inh 2
COc1cccc(C2c3[nH]c4ccccc4c3CCN2CCCn2cccn2)c1 (stereo not given)	10	132	-31	0	9	.	.	.
COc1cc2c(cc1NC(=O)c1cccnc1)oc1ccccc12	-1	109	-11	2	-28	.	.	.
Cc1cc(=O)n(C(NC(=O)c2ccccc2)C(=O)c2ccccc2)cn1 (stereo not given)	7	91	12	-6	42*	46*	1	-61
O=S(=O)(CC(CN1CCCCC1)N1CCCCC1)c1ccc2ccccc2c1 (stereo not given)	10	104	2	-11	35*	15	-3	-50
CCOC(=O)c1cc2c(=O)n3ccccc3nc2n(Cc2ccco2)c1=NC(=O)c1ccc(OC)cc1OC	23	83	23	-13	60*	22	10	25*
COc1ccc(S(=O)(=O)NN(C)c2ncc(C(F)(F)F)cc2Cl)cc1	0	96	8	-3	1	.	.	.
CCCS(=O)(=O)c1nnnn1-c1cccc(OC)c1	2	95	11	2	46*	52*	24*	0
Nn1c(COc2cccc(Br)c2)nnc1SCC(=O)NCC1CCCO1 (stereo not given)	.	.	.	-1	.	.	.	.
O=C(O)c1cccc(N/N=C/c2cccs2)c1	33	83	22	7	60*	43*	79*	-24
COc1ccc(S(=O)(=O)Nc2cc3c4c(c2)CC(=O)N4CCC3)cc1C	.	.	.	11	.	.	.	.
Clc1ccccc1N1CCN(c2ncnc3nc[nH]c23)CC1	18	80	25	7	37*	-6	2	-9

Source: PubChem
